T cruzi inh = blocks replication of Trypanosoma cruzi; T. cruzi beta-gal in NIH3T3, luminescence, 90 h; inhibition, % (concentration not given with the values); 300,000 tested, 1.4% active;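 active = mean inhibition across valid replicates above about 55%, limit read from the data; inconclusive = mean below that limit but half or more replicates reach it; inactive = mean below it, under half of replicates reach it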;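 also: signal also drops with host cell toxicity which is not excluded here; higher percent means less beta-gal luminescence so fewer parasites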
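System – NIH/3T3 host cells with β-galactosidase reporter T. cruzi · Doses – single 50 nL compound addition per well in DMSO · Reagent – 5000 T. cruzi trypomastigotes/well · Medium – Low-serum DMEM with 2% FBS · Timing – ≥90 h infection period, 3 h prior cell attachment · Evaluation – parasite load inhibition, % · Technique – GalScreen luminescence, 60 min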
HIF activator = HIF pathway transcriptional activation; U2OS HRE-luciferase reporter, luminescence; normalized: DMSO 0%, desferrioxamine 100%; activation, % at 7.5 µM (by protocol); 300,000 tested, 0.32% active; AID 1910;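 active = mean activation of at least 10% of the iron chelator positive control signal, with at least half of replicates also reaching 10%; inconclusive = mean and replicate majority disagree about reaching 10%; inactive = mean and most replicates under 10%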
Calb FLC = C. albicans growth modulation with fluconazole; C. albicans CaCi-2 + fluconazole, Alamar Blue growth, 48 h; growth inhibition, % (no concentration beside the values); 300,000 tested, 0.57% active;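 active = growth inhibition above about 58% in most replicates, limit read from the data, passing the limit was not always enough; inconclusive = exactly half the replicates above a set limit; inactive = most replicates below a set limit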;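 also: all wells also contain fluconazole at 8 µg/ml as a sub-toxic cotreatment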
HSF1 inh = HSF1 inhibition | NIH3T3-HGL HSE-luciferase, MG132-induced, luminescence 8 h; stronger effect = lower value | activity change, negative = inhibition, % at 7.5 µM (by protocol) | 300,000 tested, 0.77% active | AID 2098;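 active = more than half of replicate wells show activity change below -50%, luminescence cut by over half; inconclusive = some wells, but at most half, below -50%; inactive = no replicate well below -50%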;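 also: luciferase reports HSF-1 transcriptional activity via heat shock element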
HSF1 activator = increases HSF-1 driven luciferase reporter signal; NIH3T3-HGL HSF-1 luciferase reporter, MG132, 8 h; 100% = twice DMSO control signal; activation, % at 9 µM; 300,000 tested, 1.7% active; AID 504408;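 active = mean replicate activation of at least 50% with a set share of replicates each reaching 50%; inconclusive = only one of those two conditions met; inactive = mean below 50% and too few replicates reaching it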
Of the large screens only hits and unclear results are named; the others gave an inactive call. A selection: hits, their analogues and other compounds. The true share with any hit is near 4.4%.

C=C(C)CN(CC)C(=O)CC1C(=O)NCCN1C (stereo not given)	none
C/C(CC(=O)Nc1c(C)cc(C)cc1C)=N\NC(=O)OC(C)(C)C	none
Cc1sc2ncnc(Sc3nnnn3-c3ccc(Cl)cc3)c2c1C	HIF activator 16.9
CC(C)(C)C1CCC(OCC(O)CN2CCN(Cc3ccccc3)CC2)CC1 (stereo not given)	T cruzi inh 57
N#Cc1ccc(N2CCOCC2)nc1	none
C=CCOc1c(Cl)cc(CNCCCN2CCOCC2)cc1OC	T cruzi inh 56
CCN(CCO)c1nc(SC)nc2c1sc1nc(-c3ccco3)c3c(c12)CCC3	HSF1 activator 58
Cc1ccccc1N=C(NOCc1ccc(Cl)cc1Cl)c1nonc1N	T cruzi inh inconclusive
O=C(NCCc1ccccc1)c1ccc2c(c1)OCCCO2	HSF1 inh -83
CC[n+]1ccc(/C=C/c2c[nH]c3ccccc23)cc1	T cruzi inh 70
Cc1c(-c2ccc(Cl)cc2)[n+](=O)c2c(n1[O-])CCCC2	none
CC(=O)c1ccc(NC(=O)[C@@H]2CCCN2C(=O)OC(C)(C)C)cc1	none
CCCOc1ccc2cc(C(=O)NCc3ccccc3)c(=O)oc2c1	HSF1 inh -61
N#CCCCC#Cc1ccc2c(c1)COc1c3ccccc3nn1-2	HSF1 inh -64
O=S(=O)(Nc1ccc2c(c1)nc1n2CCN(Cc2ccccc2)C1)c1ccc(Cl)cc1	HSF1 activator 67
CCOc1cc(NC(=O)CC(C)C)c(OCC)cc1NC(=O)CCn1nnc2ccccc21	HSF1 activator 57
COc1ccc(S(=O)(=O)NCC2CCCN(Cc3ccccc3C)C2)cc1 (stereo not given)	none
O=C(CCS(=O)(=O)c1ccccc1)Nc1ccccn1	HSF1 activator 59
Cc1ccc(Cc2cnc(NC(=O)c3cccs3)s2)cc1	HSF1 activator 65
CCn1c(SCc2nc3ccccc3c(=O)[nH]2)nnc1C(C)NC(=O)c1ccccc1F (stereo not given)	none
CCOC(=O)C1CCN(C(c2cccnc2)c2c(NC(=O)c3ccco3)sc(C)c2C)CC1 (stereo not given)	T cruzi inh 65, Calb FLC inconclusive
OCCCNc1cc(-c2ccnc(Nc3cccc(Cl)c3)n2)ccn1	Calb FLC 114, HSF1 inh -58
CC12CCC(=O)N1C(C(=O)NCc1ccccc1Cl)CS2 (stereo not given)	none
O=c1[nH]cnc2onc(-c3ccc(F)cc3)c12	none
O=C1/C(=C/Nc2cccc([N+](=O)[O-])c2)CCc2ccccc21	HSF1 activator 73
CCOc1ccc(OCCC(=O)OCC(=O)Nc2cc(S(=O)(=O)N3CCOCC3)ccc2C)cc1	none
Cc1ccc(C(C)C)c(OCc2nnc3n2CCCCC3)c1	none
C=CC1=C2C=C(C3CC3)N(CCCN(CC)CC)C=C2C(=O)C(C)(OC(=O)c2ccco2)C1=O (stereo not given)	none
O=C(CCCC(=O)N(CC(=O)NC1CCCCC1)c1cccc(F)c1)Nc1ccccn1	none
Cc1cccnc1NCc1ccc(O)c2ncccc12	none
O=C(NCCc1ccccc1)c1ccc2nc(-c3ccco3)c(-c3ccco3)nc2c1	none
Cc1ccc2c(c1)c(C1=c3ccccc3=NC1=O)c(O)n2C	HSF1 activator 195
Oc1ccc(/C=N/Nc2ccnc3cc(Cl)ccc23)cc1O	Calb FLC 100.1
O=C(Nc1nc(-c2ccc(S(=O)(=O)N3CCCCCC3)cc2)cs1)c1cccs1	T cruzi inh 70
Cc1cccc(NCc2ccc(O)c3ncccc23)c1C	Calb FLC 104, HSF1 inh -63
Cc1ccc(NS(=O)(=O)c2cccc([N+](=O)[O-])c2)nc1	none
CCS(=O)(=O)c1ncc(Cl)c(C(=O)Nc2ccc(S(=O)(=O)N3CCCC(C)C3)cc2)n1 (stereo not given)	T cruzi inh 56, HSF1 inh -79 (no result: HIF activator)
c1ccc(-c2n[nH]c(-c3ccccn3)n2)cc1	none
Cn1c(SCC(=O)NCc2ccco2)nnc1C1CCCC1	none
Cc1ccc(C)c(OCCSc2nnc(C)c(=O)[nH]2)c1	none
COCCn1c(=O)[nH]c(=O)c2cc(C(=O)c3cc(Cl)ccc3O)cnc21	Calb FLC 89
Cc1cc(OCCCn2ccnc2)ccc1C(C)C	T cruzi inh 74
CC(C)(C)C(=O)Nc1ccc(N=Nc2ccccc2)cc1	HSF1 inh -78
O=C(c1cc(Cl)ccc1O)N1CCN(S(=O)(=O)c2cccs2)CC1	none
O=C(COC(=O)C1CCC1)NCc1ccc(F)cc1	none
CC1Oc2cc3oc4c(O)c5c(cc4c(=O)c3c(O)c2C1(C)C)C=CC(C)(C)O5 (stereo not given)	none
NS(=O)(=O)c1ccc(CCNC(=O)c2ccc(C#CC3(O)CCCCC3)cc2)cc1	HSF1 inh -53.9
CCOc1ccc(S(=O)(=O)N2CCOCC2)cc1[N+](=O)[O-]	none
COc1ccc(/C=C2\CCCc3c2nc2ccccc2c3C(=O)OCC(=O)c2c(N)n(C)c(=O)n(C)c2=O)cc1	T cruzi inh 68
O=C(CCC(=O)c1ccccc1)NC1CCCN(Cc2ccccc2F)C1 (stereo not given)	none
Cn1c(/C=C/c2ccc(Br)cc2)nc2ccccc2c1=O	HSF1 activator 61 (no result: Calb FLC)
CCOC(=O)c1csc(COc2ccccc2Cl)n1	none
FC(F)(F)c1cccc(-c2cc(C3CCNCC3)[nH]n2)c1	T cruzi inh 56
Cc1sc(NC(=O)c2ccco2)c(C(c2cccnc2)N2CCN(CCO)CC2)c1C (stereo not given)	none
O=C(Nc1nnc(-c2cccnc2)s1)c1cccs1	none
CC(/C=N/NC(=O)c1n[nH]c2c1CCC2)=C\c1ccccc1	none
O=C(CN1C(=O)NC2(CCCC2)C1=O)OCCOc1ccc(Cl)cc1	none
Cc1ccc(OCC(=O)N2CCc3ccccc32)cc1	HSF1 activator 67
COc1ccc(OC)c(NC(=O)CCc2nnc3ccc(N4CCC(C)CC4)nn23)c1	Calb FLC inconclusive
COc1cc(C(=O)NCCc2c[nH]c3ccccc23)ccc1OCc1c(C)noc1C	none

Assay outcomes from PubChem.
